Test results from ChEMBL document CHEMBL1145427, “Quick assembly of 1,4-diphenyltriazoles as probes targeting beta-amyloid aggregates in Alzheimer's disease” (J Med Chem, 2007).
Values belong to the compound of their own block, whether it stands above or below them.

Key:
[1] = Displacement of [125I]IMPY from beta amyloid protein plaques in Alzheimer's disease patient brain; set-up: species or system Homo sapiens
In short: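 Competition binding to pooled gray-matter homogenates from four AD brains (approximately 100 mg wet tissue/mL in PBS pH 7.4; 20–50 μg per tube). [125I]2 at 0.04–0.06 nM; inhibitors 10^-5–10^-10 M in PBS with 0.1% BSA; final volume 1 mL. Nonspecific binding with 600 nM 2. Incubated 37 °C, 2 h; GF/B filtration, gamma counting. Ki from nonlinear regression.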

Heart [2] = assay: Biodistribution in ICR mouse heart at 5 to 10 uCi, iv after 2 hrs; assay type: ADME, organism-based; settings: in vivo
In short: (§1)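 Male ICR mice (22–25 g) under isoflurane anesthesia; [125I] or [18F] tracer (5–10 μCi) in 0.15 mL of 0.1% bovine serum albumin solution injected into the tail vein. Groups of n = 3 per time point, killed by cervical dislocation. Organs removed, weighed and gamma-counted against diluted aliquots of injected dose, giving % dose/organ and % ID/g. Total blood activity assumed as 7% of body weight.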

Muscle tissue [3] = assay: Biodistribution in ICR mouse muscle at 5 to 10 uCi, iv after 2 mins; assay type: ADME, organism-based; settings: in vivo; in short: as §1
Muscle tissue [4] = assay: Biodistribution in ICR mouse muscle at 5 to 10 uCi, iv after 30 mins; assay type: ADME, organism-based; settings: in vivo, 0.5 h; in short: as §1
Muscle tissue [5] = assay: Biodistribution in ICR mouse muscle at 5 to 10 uCi, iv after 1 hr; assay type: ADME, organism-based; settings: in vivo; in short: as §1
Muscle tissue [6] = assay: Biodistribution in ICR mouse muscle at 5 to 10 uCi, iv after 2 hrs; assay type: ADME, organism-based; settings: in vivo; in short: as §1
Lung [7] = assay: Biodistribution in ICR mouse lung at 5 to 10 uCi, iv after 2 mins; assay type: ADME, organism-based; settings: in vivo; in short: as §1
Lung [8] = assay: Biodistribution in ICR mouse lung at 5 to 10 uCi, iv after 30 mins; assay type: ADME, organism-based; settings: in vivo, 0.5 h; in short: as §1
Lung [9] = assay: Biodistribution in ICR mouse lung at 5 to 10 uCi, iv after 1 hr; assay type: ADME, organism-based; settings: in vivo; in short: as §1
[10] = Partition coefficient, log P of the compound; assay type: physicochemical; settings: octanol/water
In short: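 [125I] or [18F] tracer mixed with 3 g each of 1-octanol and 0.1 M phosphate buffer pH 7.4. Vortexed 3 min at room temperature, then centrifuged 5 min. Two 0.5 g samples from each layer counted; PC is the ratio of cpm/g in octanol to cpm/g in buffer. The octanol layer was repartitioned until values were consistent.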

Blood [11] = assay: Biodistribution in ICR mouse blood at 5 to 10 uCi, iv after 2 mins; assay type: ADME, organism-based; settings: in vivo; in short: as §1
Blood [12] = assay: Biodistribution in ICR mouse blood at 5 to 10 uCi, iv after 30 mins; assay type: ADME, organism-based; settings: in vivo, 0.5 h; in short: as §1
Blood [13] = assay: Biodistribution in ICR mouse blood at 5 to 10 uCi, iv after 1 hr; assay type: ADME, organism-based; settings: in vivo; in short: as §1
Blood [14] = assay: Biodistribution in ICR mouse blood at 5 to 10 uCi, iv after 2 hrs; assay type: ADME, organism-based; settings: in vivo; in short: as §1
Heart [15] = assay: Biodistribution in ICR mouse heart at 5 to 10 uCi, iv after 2 mins; assay type: ADME, organism-based; settings: in vivo; in short: as §1
Heart [16] = assay: Biodistribution in ICR mouse heart at 5 to 10 uCi, iv after 30 mins; assay type: ADME, organism-based; settings: in vivo, 0.5 h; in short: as §1
Heart [17] = assay: Biodistribution in ICR mouse heart at 5 to 10 uCi, iv after 1 hr; assay type: ADME, organism-based; settings: in vivo; in short: as §1
Lung [18] = assay: Biodistribution in ICR mouse lung at 5 to 10 uCi, iv after 2 hrs; assay type: ADME, organism-based; settings: in vivo; in short: as §1
Kidney [19] = assay: Biodistribution in ICR mouse kidney at 5 to 10 uCi, iv after 2 mins; assay type: ADME, organism-based; settings: in vivo; in short: as §1
Kidney [20] = assay: Biodistribution in ICR mouse kidney at 5 to 10 uCi, iv after 30 mins; assay type: ADME, organism-based; settings: in vivo, 0.5 h; in short: as §1
Kidney [21] = assay: Biodistribution in ICR mouse kidney at 5 to 10 uCi, iv after 1 hr; assay type: ADME, organism-based; settings: in vivo; in short: as §1
Kidney [22] = assay: Biodistribution in ICR mouse kidney at 5 to 10 uCi, iv after 2 hrs; assay type: ADME, organism-based; settings: in vivo; in short: as §1
Spleen [23] = assay: Biodistribution in ICR mouse spleen at 5 to 10 uCi, iv after 2 mins; assay type: ADME, organism-based; settings: in vivo; in short: as §1
Spleen [24] = assay: Biodistribution in ICR mouse spleen at 5 to 10 uCi, iv after 30 mins; assay type: ADME, organism-based; settings: in vivo, 0.5 h; in short: as §1
Spleen [25] = assay: Biodistribution in ICR mouse spleen at 5 to 10 uCi, iv after 1 hr; assay type: ADME, organism-based; settings: in vivo; in short: as §1
Spleen [26] = assay: Biodistribution in ICR mouse spleen at 5 to 10 uCi, iv after 2 hrs; assay type: ADME, organism-based; settings: in vivo; in short: as §1
Liver [27] = assay: Biodistribution in ICR mouse liver at 5 to 10 uCi, iv after 2 mins; assay type: ADME, organism-based; settings: in vivo; in short: as §1
Liver [28] = assay: Biodistribution in ICR mouse liver at 5 to 10 uCi, iv after 30 mins; assay type: ADME, organism-based; settings: in vivo, 0.5 h; in short: as §1
Liver [29] = assay: Biodistribution in ICR mouse liver at 5 to 10 uCi, iv after 1 hr; assay type: ADME, organism-based; settings: in vivo; in short: as §1
Liver [30] = assay: Biodistribution in ICR mouse liver at 5 to 10 uCi, iv after 2 hrs; assay type: ADME, organism-based; settings: in vivo; in short: as §1
Zone of skin [31] = assay: Biodistribution in ICR mouse skin at 5 to 10 uCi, iv after 2 mins; assay type: ADME, organism-based; settings: in vivo; in short: as §1
Zone of skin [32] = assay: Biodistribution in ICR mouse skin at 5 to 10 uCi, iv after 30 mins; assay type: ADME, organism-based; settings: in vivo, 0.5 h; in short: as §1
Zone of skin [33] = assay: Biodistribution in ICR mouse skin at 5 to 10 uCi, iv after 1 hr; assay type: ADME, organism-based; settings: in vivo; in short: as §1
Zone of skin [34] = assay: Biodistribution in ICR mouse skin at 5 to 10 uCi, iv after 2 hrs; assay type: ADME, organism-based; settings: in vivo; in short: as §1
Brain [35] = assay: Biodistribution in ICR mouse brain at 5 to 10 uCi, iv after 2 mins; assay type: ADME, organism-based; settings: in vivo; in short: as §1
Brain [36] = assay: Biodistribution in ICR mouse brain at 5 to 10 uCi, iv after 30 mins; assay type: ADME, organism-based; settings: in vivo, 0.5 h; in short: as §1
Brain [37] = assay: Biodistribution in ICR mouse brain at 5 to 10 uCi, iv after 1 hr; assay type: ADME, organism-based; settings: in vivo; in short: as §1
Brain [38] = assay: Biodistribution in ICR mouse brain at 5 to 10 uCi, iv after 2 hrs; assay type: ADME, organism-based; settings: in vivo; in short: as §1
Thyroid gland [39] = assay: Biodistribution in ICR mouse thyroid at 5 to 10 uCi, iv after 2 mins; assay type: ADME, organism-based; settings: in vivo; in short: as §1
Thyroid gland [40] = assay: Biodistribution in ICR mouse thyroid at 5 to 10 uCi, iv after 30 mins; assay type: ADME, organism-based; settings: in vivo, 0.5 h; in short: as §1
Thyroid gland [41] = assay: Biodistribution in ICR mouse thyroid at 5 to 10 uCi, iv after 1 hr; assay type: ADME, organism-based; settings: in vivo; in short: as §1
Thyroid gland [42] = assay: Biodistribution in ICR mouse thyroid at 5 to 10 uCi, iv after 2 hrs; assay type: ADME, organism-based; settings: in vivo; in short: as §1

Compound: CN(C)c1ccc(-c2cn(-c3ccc(OCCF)cc3)nn2)cc1
Ki [1]: 5 nM

Compound: CN(C)c1ccc(-c2cn(-c3ccc(OCCCO)cc3)nn2)cc1
Ki [1]: 75 nM

More lines, now with the values ahead:

Ki [1]: 4 nM
Compound: CNc1ccc(-c2cn(-c3ccc(I)cc3)nn2)cc1

Ki [1]: 8 nM
Compound: CN(C)c1ccc(-c2cn(-c3ccc(I)cc3)nn2)cc1

Drug uptake (Heart [2]): 0.89 % ID/g | Drug uptake (Muscle tissue [3]): 0.83 % ID/g | Drug uptake (Muscle tissue [4]): 1.07 % ID/g | Drug uptake (Muscle tissue [5]): 0.56 % ID/g | Drug uptake (Muscle tissue [6]): 0.47 % ID/g | Drug uptake (Lung [7]): 16 % ID/g | Drug uptake (Lung [8]): 4.86 % ID/g | Drug uptake (Lung [9]): 2.82 % ID/g | logP [10]: 3 | Drug uptake (Blood [11]): 4.45 % ID/g | Drug uptake (Blood [12]): 3.04 % ID/g | Drug uptake (Blood [13]): 2.04 % ID/g | Drug uptake (Blood [14]): 2.06 % ID/g | Drug uptake (Heart [15]): 7.45 % ID/g | Drug uptake (Heart [16]): 1.79 % ID/g | Drug uptake (Heart [17]): 1.1 % ID/g | Drug uptake (Lung [18]): 2.83 % ID/g | Drug uptake (Kidney [19]): 13.4 % ID/g | Drug uptake (Kidney [20]): 6.43 % ID/g | Drug uptake (Kidney [21]): 3.71 % ID/g | Drug uptake (Kidney [22]): 2.91 % ID/g | Drug uptake (Spleen [23]): 4.9 % ID/g | Drug uptake (Spleen [24]): 1.8 % ID/g | Drug uptake (Spleen [25]): 1.24 % ID/g | Drug uptake (Spleen [26]): 1.16 % ID/g | Drug uptake (Liver [27]): 20.7 % ID/g | Drug uptake (Liver [28]): 11.1 % ID/g | Drug uptake (Liver [29]): 6.46 % ID/g | Drug uptake (Liver [30]): 6 % ID/g | Drug uptake (Zone of skin [31]): 1.05 % ID/g | Drug uptake (Zone of skin [32]): 2.34 % ID/g | Drug uptake (Zone of skin [33]): 1.81 % ID/g | Drug uptake (Zone of skin [34]): 1.6 % ID/g | Drug uptake (Brain [35]): 9.4 % ID/g | Drug uptake (Brain [36]): 1.66 % ID/g | Drug uptake (Brain [37]): 0.7 % ID/g | Drug uptake (Brain [38]): 0.43 % ID/g | Drug uptake (Thyroid gland [39]): 4.38 % ID/g | Drug uptake (Thyroid gland [40]): 11.5 % ID/g | Drug uptake (Thyroid gland [41]): 54.2 % ID/g | Drug uptake (Thyroid gland [42]): 62.1 % ID/g
Compound: CNc1ccc(-c2cn(-c3ccc([125I])cc3)nn2)cc1

Ki [1]: 6.2 nM
Compound: CN(C)c1ccc(-c2cn(-c3ccc(OCCCF)cc3)nn2)cc1
